Activity calls are given as the source filed them. The rule behind the calls is not given here.

Assay [1] has as its target T1, Muscarinic acetylcholine receptor M1 (Homo sapiens, UniProt P11229).
T1 sequence (P11229 whole entry): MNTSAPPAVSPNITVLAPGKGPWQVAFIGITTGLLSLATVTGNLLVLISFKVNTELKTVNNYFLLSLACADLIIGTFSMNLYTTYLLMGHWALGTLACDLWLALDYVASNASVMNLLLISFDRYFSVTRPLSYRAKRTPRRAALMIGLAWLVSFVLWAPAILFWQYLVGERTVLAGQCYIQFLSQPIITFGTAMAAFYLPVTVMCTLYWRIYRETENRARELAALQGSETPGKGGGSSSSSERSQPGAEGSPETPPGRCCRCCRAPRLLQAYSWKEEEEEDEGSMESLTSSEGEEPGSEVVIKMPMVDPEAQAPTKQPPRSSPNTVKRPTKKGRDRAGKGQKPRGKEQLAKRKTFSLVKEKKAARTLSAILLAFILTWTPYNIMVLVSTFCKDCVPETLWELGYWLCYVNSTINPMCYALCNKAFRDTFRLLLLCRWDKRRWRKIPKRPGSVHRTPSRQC
Kind of assay: Inhibition of [3H](R)-QNB binding to human M1 receptor expressed in A9 L cells. It is filed as cell-based, A9L.

Assay [2] concerns the target T2, Muscarinic acetylcholine receptor M2 (Homo sapiens, UniProt P08172).
T2 sequence (P08172 whole entry): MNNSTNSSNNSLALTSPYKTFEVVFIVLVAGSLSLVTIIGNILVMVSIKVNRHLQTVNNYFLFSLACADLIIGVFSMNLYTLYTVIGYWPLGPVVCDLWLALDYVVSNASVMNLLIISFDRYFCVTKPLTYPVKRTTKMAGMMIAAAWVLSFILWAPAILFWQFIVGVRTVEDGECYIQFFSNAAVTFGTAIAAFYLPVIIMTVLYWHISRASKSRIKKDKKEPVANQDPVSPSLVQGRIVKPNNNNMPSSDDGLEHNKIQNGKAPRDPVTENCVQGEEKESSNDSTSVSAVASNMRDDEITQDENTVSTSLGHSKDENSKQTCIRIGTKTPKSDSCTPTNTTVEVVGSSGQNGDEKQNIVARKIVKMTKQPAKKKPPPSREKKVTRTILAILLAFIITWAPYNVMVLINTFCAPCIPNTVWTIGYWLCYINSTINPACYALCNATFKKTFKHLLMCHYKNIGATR
Kind of assay: Inhibition of [3H](R)-QNB binding to human M2 receptor expressed in A9 L cells. It is filed as cell-based, A9L. The method in brief: (§1)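 Membranes from A9 L cells expressing the receptor; 0.1 nM [3H]-(R)-QNB with 14 concentrations of test ligand (0.01 nM to 3 mM) in 25 mM sodium phosphate pH 7.4, 5 mM MgCl2, 2 h room temperature; nonspecific binding with 1000-fold excess unlabeled (R)-QNB.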

For assay [3], the target named is T3, Muscarinic acetylcholine receptor M3 (Homo sapiens, UniProt P20309). The assay can be described thus: Inhibition of [3H](R)-QNB binding to human M3 receptor expressed in A9 L cells. It is filed as cell-based, A9L.
Target sequence in this assay (P20309 whole entry): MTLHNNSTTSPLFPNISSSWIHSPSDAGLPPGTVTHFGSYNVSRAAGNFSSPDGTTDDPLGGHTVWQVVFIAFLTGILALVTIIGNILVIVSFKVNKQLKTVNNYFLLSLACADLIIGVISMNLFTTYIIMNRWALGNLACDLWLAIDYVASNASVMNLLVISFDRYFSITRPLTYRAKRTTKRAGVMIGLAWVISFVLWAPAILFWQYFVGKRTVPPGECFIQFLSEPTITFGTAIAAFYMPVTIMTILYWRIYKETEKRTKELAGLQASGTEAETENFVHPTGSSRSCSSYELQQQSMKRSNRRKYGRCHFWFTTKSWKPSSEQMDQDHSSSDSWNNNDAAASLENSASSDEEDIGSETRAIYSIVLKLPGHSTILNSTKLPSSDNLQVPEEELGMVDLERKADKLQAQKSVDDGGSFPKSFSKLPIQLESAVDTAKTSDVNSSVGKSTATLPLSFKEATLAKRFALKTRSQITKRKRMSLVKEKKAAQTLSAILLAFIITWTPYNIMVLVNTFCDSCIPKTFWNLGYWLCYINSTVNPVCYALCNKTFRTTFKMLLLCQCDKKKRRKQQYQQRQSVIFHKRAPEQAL
Assay [4] has as its target T4, Muscarinic acetylcholine receptor M4 (Homo sapiens, UniProt P08173).
T4 sequence (P08173 whole entry): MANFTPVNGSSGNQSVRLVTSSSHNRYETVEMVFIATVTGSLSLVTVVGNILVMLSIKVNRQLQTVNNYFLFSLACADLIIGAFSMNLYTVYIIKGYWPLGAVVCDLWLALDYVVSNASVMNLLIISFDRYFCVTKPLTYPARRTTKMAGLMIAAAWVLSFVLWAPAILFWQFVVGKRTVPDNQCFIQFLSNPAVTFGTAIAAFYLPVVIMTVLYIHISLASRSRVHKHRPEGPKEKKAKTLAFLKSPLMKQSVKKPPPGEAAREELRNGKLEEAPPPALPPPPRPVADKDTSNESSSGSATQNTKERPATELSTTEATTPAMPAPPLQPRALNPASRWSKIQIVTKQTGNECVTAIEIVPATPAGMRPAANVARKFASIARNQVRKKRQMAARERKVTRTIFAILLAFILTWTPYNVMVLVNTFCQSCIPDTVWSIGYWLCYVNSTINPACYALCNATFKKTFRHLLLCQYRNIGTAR
The assay can be described thus: Inhibition of [3H](R)-QNB binding to human M4 receptor expressed in A9 L cells. It is filed as cell-based, A9L. An outline of the steps:
as §1

The target in assay [5] is T5, Muscarinic acetylcholine receptor M5 (Homo sapiens, UniProt P08912).
T5 sequence (P08912 whole entry): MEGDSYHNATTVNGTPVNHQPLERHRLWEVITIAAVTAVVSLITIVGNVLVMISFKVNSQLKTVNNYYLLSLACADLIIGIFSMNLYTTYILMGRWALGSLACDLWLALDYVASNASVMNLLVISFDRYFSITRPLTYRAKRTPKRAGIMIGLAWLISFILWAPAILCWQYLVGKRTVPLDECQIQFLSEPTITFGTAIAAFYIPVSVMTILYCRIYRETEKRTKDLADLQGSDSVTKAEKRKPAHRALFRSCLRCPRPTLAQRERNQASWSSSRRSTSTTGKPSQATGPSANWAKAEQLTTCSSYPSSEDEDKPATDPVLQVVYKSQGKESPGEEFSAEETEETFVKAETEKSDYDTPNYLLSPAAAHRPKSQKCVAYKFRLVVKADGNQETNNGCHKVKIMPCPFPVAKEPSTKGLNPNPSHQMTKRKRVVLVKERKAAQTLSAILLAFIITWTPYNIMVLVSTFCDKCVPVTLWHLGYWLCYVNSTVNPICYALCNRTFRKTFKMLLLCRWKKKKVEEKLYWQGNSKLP
Kind of assay: Inhibition of [3H](R)-QNB binding to human M5 receptor expressed in A9 L cells. It is filed as cell-based, A9L. An outline of the steps: as §1

In assay [6] the target is T1, Muscarinic acetylcholine receptor M1. The assay can be described thus: Agonist activity at human M1 receptor expressed in A9 L cells assessed as stimulation of phosphoinositide hydrolysis. It is filed as functional, cell-based, L929.
Assay [7] addresses T6, Muscarinic acetylcholine receptor M1 (Homo sapiens) (UniProt P11229).
T6 sequence (whole entry): T1 sequence (P11229 whole entry)
Kind of assay: Agonist activity at human M1 receptor expressed in A9 L cells assessed as stimulation of phosphoinositide hydrolysis relative to carbachol. To be noted: L929. It is filed as functional, cell-based. The method in brief:
(§2)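 A9 L cells stably expressing the receptor, seeded 24 h, labelled overnight with 10 µCi/mL [3H]inositol in inositol-free DMEM; ligands in HBSS with 10 mM LiCl, 20 mM HEPES, 37 °C, 1 h; formic acid extraction, inositol phosphates counted by SPA beads.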

Assay [8] concerns the target T3, Muscarinic acetylcholine receptor M3. Kind of assay: Agonist activity at human M3 receptor expressed in A9 L cells assessed as stimulation of phosphoinositide hydrolysis relative to carbachol. It is filed as functional, cell-based. The conditions noted are these: L929. An outline of the steps: as §2
Target sequence in this assay (P20309 whole entry, looked up): as the sequence (P20309 whole entry) above
Assay [9] has as its target T7, Muscarinic acetylcholine receptor M5 (Homo sapiens) (UniProt P08912).
T7 sequence (whole entry): T5 sequence (P08912 whole entry)
Kind of assay: Agonist activity at human M5 receptor expressed in A9 L cells assessed as stimulation of phosphoinositide hydrolysis relative to carbachol. To be noted: L929. It is filed as functional, cell-based. An outline of the steps:
as §2

The target in assay [10] is T2, Muscarinic acetylcholine receptor M2. Kind of assay: Activity at human M2 receptor assessed as inhibition of forskolin-stimulated cAMP accumulation. It is filed as functional.
Assay [11] addresses T8, Muscarinic acetylcholine receptor M2 (Homo sapiens) (UniProt P08172).
T8 sequence (whole entry): T2 sequence (P08172 whole entry)
Kind of assay: Activity at human M2 receptor assessed as inhibition of forskolin-stimulated cAMP accumulation relative to carbachol. It is filed as functional.

In assay [12] the target is T4, Muscarinic acetylcholine receptor M4. Kind of assay: Activity at human M4 receptor assessed as inhibition of forskolin-stimulated cAMP accumulation. It is filed as functional.
In assay [13] the target is T9, Muscarinic acetylcholine receptor M4 (Homo sapiens) (UniProt P08173).
T9 sequence (whole entry): T4 sequence (P08173 whole entry)
Kind of assay: Activity at human M4 receptor assessed as inhibition of forskolin-stimulated cAMP accumulation relative to carbachol. It is filed as functional.

Assay [14] has as its target T8, Muscarinic acetylcholine receptor M2 (Homo sapiens). The assay can be described thus: Activity at human M2 receptor assessed as inhibition of forskolin-stimulated cAMP accumulation at 1 mM relative to carbachol. It is filed as functional.
The target of assay [15] is T9, Muscarinic acetylcholine receptor M4 (Homo sapiens). Kind of assay: Activity at human M4 receptor assessed as inhibition of forskolin-stimulated cAMP accumulation at 1 mM relative to carbachol. It is filed as functional.
Assay [16] concerns Rattus norvegicus. The assay can be described thus: Antipsychotic activity in Sprague-Dawley rat assessed as ability to reverse apomorphine effect on prepulse inhibition of the startle response at 1 mg/kg, sc. It is filed as functional, organism-based. Set-up: dose 1 mg/kg. An outline of the steps: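 Male Sprague-Dawley rats, 250-300 g, habituated a day before. Drug in water or saline sc (1 mL/kg) 25 min, apomorphine 1.0 mg/kg 5 min pre-test; muscarinic agonists 0.1-3 mg/kg. Session of 15 each pulse-alone (120 dB, 100 ms) and pulse preceded 200 ms by 20 ms prepulse 12 dB above 70 dB background; 12 rats/group; %PPI calculated.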

The target in assay [17] is T7, Muscarinic acetylcholine receptor M5 (Homo sapiens). The assay can be described thus: Agonist activity at human M5 receptor expressed in A9 L cells assessed as stimulation of phosphoinositide hydrolysis at 100 uM relative to carbachol. It is filed as functional, cell-based. The conditions noted are these: L929.
Assay [18] deals with T3, Muscarinic acetylcholine receptor M3. The assay can be described thus: Antagonist activity at human M3 receptor assessed as inhibition of carbachol […]. To be noted: read-out: pA2 (converted).
Target sequence in this assay (P20309 whole entry): as the sequence (P20309 whole entry) above

Take `CN1CCC=C(c2nsnc2OCCOCCOCCOCCO)C1`: the Ki in [1] was 1000 nM; in assay [2] it was 316 nM; in [3], 316 nM; in [4] it was 794 nM; in [5], 3980 nM. Moreover, in [6], the half-maximal effective concentration (EC50) is 794 nM. The Smax came out at 7.9% in [7] and 7.4% in assay [9]. Further, in assay [8], the result was inactive. In addition, the half-maximal inhibitory concentration (IC50) in [10] is 7.94 nM; in [12], 25.1 µM. Also, the Imax in assay [11] was 86%; in [13], 110%.

Regarding `COc1nsnc1OCCCOCCCOCCCOc1nsnc1C1=CCCN(C)C1`, the Ki in [1] is 100 nM; in assay [2], 158 nM; in [3] it was 200 nM; in assay [4] it was 158 nM; in assay [5], 100 nM. The EC50 in assay [6] is 3160 nM. In addition, the Smax in assay [7] was determined as 21%; in [9] it was 0.6%. Besides, the result in assay [8] was inactive. Also, the Imax worked out at 130% in assay [14] and 260% in assay [15].

For the compound `CN1CCN(C2=Nc3cc(Cl)ccc3Nc3ccccc32)CC1`, the result in [16] was Active.

Take `Clc1ccc2c(c1)N=C(N1CCNCC1)c1ccccc1N2`: the outcome in [16] was inactive.

On to `COc1nsc(OCCCOCCCOCCCOc2nsnc2C2=CCCN(C)C2)n1`, for which the Ki is 63.1 nM in assay [1]; 63.1 nM in [2]; 200 nM in [3]; 158 nM in assay [4]; 251 nM in [5]. The concentration for a half-maximal effect (EC50) in assay [6] is 501 nM. For the same compound, the Smax in [7] was determined as 27%. Further, the outcome in [8] and in assay [9] was inactive. In addition, the Imax entry in assay [11] is “inactive”. Moreover, the IC50 in assay [12] was 6.31 µM. Further, the Imax in [13] is 130%.

With `COc1nsnc1OCCOCCOCCOCCOCCOc1nsnc1C1=CCCN(C)C1`, the inhibitory constant (Ki) was 398 nM in [1]; 2.51 nM in assay [2]; 1580 nM in [3]; 12.6 nM in [4]; 100 nM in assay [5]. The EC50 in assay [6] was 251 nM. Moreover, the Smax in [7] was found to be 28%; in assay [17] it was 0.95%. Further, in assay [8], the outcome was inactive. Further, the results for the IC50 in assay [10] and in assay [12] were 398 nM and 0.398 µM, respectively. Moreover, the Imax in assay [11] is 98%; in assay [13], 37%. For the same compound, in assay [18], the Kb is 63.1 nM.

With `O=C(CCCN1CCC(O)(c2ccc(Cl)cc2)CC1)c1ccc(F)cc1`, the result in assay [16] was Active.

On to `COc1nsnc1OCCOCCOc1nsnc1C1=CCCN(C)C1`, for which the Ki was 794 nM in assay [1]; 39.8 nM in assay [2]; 50.1 nM in assay [3]; 63.1 nM in assay [4]; 251 nM in [5]. Also, the EC50 in assay [6] was 1000 nM. Besides, the Smax in assay [7] came to 11%; in [17], 0.83%. For the same compound, the result in [8] was inactive. For the same compound, the IC50 in assay [10] was 79.4 nM; in assay [12] it was 7.94 µM. Besides, the Imax in assay [11] was determined as 77%; in assay [13] it was 47%.

As for `COc1nsnc1OCCOCCOCCOc1nsnc1C1=CCCN(C)C1`, the Ki in [1] was 316 nM; in [2], 39.8 nM; in assay [3], 251 nM; in assay [4], 79.4 nM; in assay [5], 631 nM. The EC50 in assay [6] was 794 nM. The Smax in assay [7] is 13%; in [17], 1.3%. The outcome in [8] was inactive. For the same compound, the IC50 is 3160 nM in assay [10] and 7.94 µM in assay [12]. The values for the Imax in assay [11] and in assay [13] were 110% and 100%, respectively.

Values taken from ChEMBL document CHEMBL1138216, “Design and synthesis of novel derivatives of the muscarinic agonist tetra(ethylene glycol)(3-methoxy-1,2,5-thiadiazol-4-yl) [3-(1-methyl-1,2,5,6-tetrahydropyrid-3-yl)-1,2,5-thiadiazol-4-yl] ether (CDD-0304): effects of structural modifications on the binding and activity at muscarinic receptor …” (J Med Chem, 2006).
